# Compound activity: PubChem BioAssay, Sanford-Burnham Center for Chemical Genomics
# Compounds with a hit are over-represented: about 2.3% of the library has one in this group of screens.
# ATG4B inh: inhibitors of human ATG4B cysteine protease | ATG4B cleavage of LC3-PLA2, NBD-HPC fluorescence, 1 h | inhibition, % at 8.33 µM | actives 0.51% (n = 340,000) | AID 504462 | Q9Y4P1; in the data active = inhibition above about 40%
# Target sequence (Q9Y4P1 whole entry, looked up): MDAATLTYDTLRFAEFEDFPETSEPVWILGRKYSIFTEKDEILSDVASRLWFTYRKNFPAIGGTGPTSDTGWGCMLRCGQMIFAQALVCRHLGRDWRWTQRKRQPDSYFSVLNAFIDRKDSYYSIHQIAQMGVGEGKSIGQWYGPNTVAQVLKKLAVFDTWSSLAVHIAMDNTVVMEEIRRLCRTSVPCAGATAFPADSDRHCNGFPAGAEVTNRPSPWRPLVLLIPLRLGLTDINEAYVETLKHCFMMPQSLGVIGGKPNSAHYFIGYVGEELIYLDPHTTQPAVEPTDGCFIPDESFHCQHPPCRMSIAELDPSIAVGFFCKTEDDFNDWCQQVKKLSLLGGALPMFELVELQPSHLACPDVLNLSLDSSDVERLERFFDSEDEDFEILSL
# MPTP block: permeability transition pore inhibition. inhibition, % at 10 µM. isolated mouse mitochondria, Ca2+ swelling absorbance, 30 min. actives 1.4% (n = 360,000);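 active = inhibition of 50% or more, scaled per plate between neutral and stimulator controls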;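 note: 0% = DMSO wells given calcium and 100% = 1 mM EGTA wells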
# SKN-1 block: C. elegans SKN-1 inhibition | C. elegans VP596 Pgst-4::GFP/RFP ratio, acrylamide-induced, 24 h | inhibition, % at 21.8 µM | actives 0.49% (n = 360,000) | AID 624304;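 active = interference check ratio from 0.5 to 1.5 plus GFP to RFP signal ratio inhibition reaching or exceeding a fixed threshold, cut at about 30% in these data, passing the limit was not always enough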
# MT1-MMP act inh: inhibitors of human MT1-MMP activation; P50281; HT1080 RFP-PRO-GFP cells, GFP/RFP ratio fluorescence, overnight; percent of plate control window, DMSO zero; GFP/RFP ratio change, % at 20 µM; actives 0.061% (n = 360,000); AID 651647;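 active = GFP/RFP ratio change of at least 30% with cell ATP level not reduced by more than half and red fluorescence within 50% of control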
#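 Read-out: GFP/RFP fluorescence ratio; Test system: RFP-PRO-GFP reporter HT1080 cells; Compound dosing: single-point 20 µM compound, 1% DMSO; Times: overnight compound exposure at 37 °C.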
# Rh123 counter: Rhodamine 123 counter-screen of mitochondrial pore hits. inhibition, % at 10 µM. shares compounds with MPTP block. actives 78% (n = 5,000). isolated mitochondria, membrane potential, Rhodamine 123 fluorescence; in the data active = inhibition above about 22%;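 note: 0% = DMSO vehicle and 100% = positive control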
# MPTP swell DR: MPTP inhibition, dose response swelling confirmation; shares compounds with MPTP block; isolated mitochondria swelling, absorbance; IC50, µM; actives 58% (n = 780); AID 651561; in the data active = IC50 below about 20 µM
# MPTP cs DR: counter-screen for mitochondrial permeability transition pore inhibitors, dose response. actives 49% (n = 780). isolated mitochondria counterscreen, fluorescence read-out. shares compounds with MPTP block. AID 651564. IC50, µM; in the data active = IC50 below about 80 µM
# Starred values were filed as active, the others as inactive; i = inactive; . = no result given.
SMILES,ATG4B inh,MPTP block,SKN-1 block,MT1-MMP act inh,Rh123 counter,others
Cn1ccnc1C(=O)c1cc(SCC(=O)NCc2ccccc2)nc2ccccc12,-8.9,-0.4,9.6,-38.2,.,
COC(=O)c1c(NC(=O)Cc2cccs2)sc2c1CCC(C)C2 (stereo unspecified),7.1,0.5,2.7,-7.4,.,
CC(C)C(=O)N1CCC(CN=CC2=C(O)CC(C)(C)CC2=O)CC1,-2.8,69.4*,0.8,5.4,113.2*,
CC(C)(c1ccccc1)c1ccc(OCCCNCCO)cc1,-2.4,94.4*,16.3,-8.4,-9.4,MPTP swell DR=5.95*;MPTP cs DR=>80
COc1ccccc1OCCNC(=O)Nc1ccc(Br)cc1,-5.5,84.7*,5.1,7.3,81.7*,
COC(=O)c1ccc(NC(=O)Nc2ccc(F)cc2F)cc1,-4.9,85.8*,-3.7,-3.1,95.6*,
C=CCNC(=S)Nc1sc2c(c1C(=O)OCC)CC(C(C)C)OC2 (stereo unspecified),-6.3,4.4,0.3,1.6,.,
CC1C=CCC2C(=O)N(c3cccc(C(=O)NCc4ccccc4)c3)C(=O)C12 (stereo unspecified),3.2,0.6,18.3,-0.3,.,
O=C(NC(=O)c1cccc(F)c1)OC[C@@H]1CCCN2CCCC[C@H]12,-8.9,-1.7,-20.6,0.3,.,
O=C(O)c1ccc(CSc2nnc(-c3cccnc3)n2-c2ccc(Br)cc2)cc1,3.6,-1.5,-8.8,-0.1,.,
c1ccc(CNc2nc(NCCOc3ccccc3)c3sccc3n2)cc1,.,15.3,14.3,-7.8,.,
CCCC[C@@H](CNC)NC[C@H](NCCCCC1CCCCC1)C(C)C,-3.5,90.5*,-2.9,0.6,-22.6,MPTP swell DR=6.76*;MPTP cs DR=>80
O=C(Nc1nc(-c2cccs2)cs1)c1ccc(Cl)cc1,2.3,0.2,30.2,-8.7,.,
CCOC(=O)N1CCC(Nc2c(Nc3cccc(CC)c3)c(=O)c2=O)CC1,-8.2,88.6*,6.6,-10.3,72.1*,
Cc1ccccc1NC(=O)CCCSc1nc2ccccc2s1,-3.6,11.9,17.6,0.5,.,
Cc1cc(N/N=C/c2ccc(O)cc2)nc(NS(=O)(=O)c2ccccc2)n1,-2.9,-0.1,3.5,-4.2,.,
c1csc(-c2nc3c4ccccc4c4ccccc4c3[nH]2)c1,-11.1,72.1*,20.4,2.5,47.8*,
CCCCCC/C(C)=C1/SC(=S)NC1=O,14.2,83.1*,5.4,-48.6,75.2*,
COc1ccccc1C(=O)Oc1ccc2ccc(=O)oc2c1,-10.4,0.8,8.1,.,.,
COc1ccc(Nc2nc(-c3cccc([N+](=O)[O-])c3)nc3ccccc23)cc1,28.3,53.2*,10.4,-0.5,25.2*,
COc1ccccc1CCNC(=O)c1cccc(S(=O)(=O)NCc2ccccc2)c1,-2.5,-0.1,1.4,0.2,.,
COc1ccc(-c2noc(CCC(=O)NCCCN3CCN(c4ccccc4F)CC3)n2)cc1,8.0,54.8*,-1.4,4.6,12.8,MPTP swell DR=8.84*;MPTP cs DR=20.4*
CC1(C)SC(=S)N(NC(=O)Nc2ccccc2)C1N(O)C(=O)Nc1ccccc1 (stereo unspecified),-15.5,58.3*,-6.9,2.4,69.8*,
COc1ccc(NC(=S)NCc2ccco2)cc1,7.6,0.0,-1.7,1.3,.,
c1ccc(CCNc2ncnc3ccccc23)cc1,7.7,96.0*,8.2,-13.0,103.1*,
SMILES,ATG4B inh,MPTP block,SKN-1 block,MT1-MMP act inh,Rh123 counter,others
CC(C)(C)Nc1nc2nonc2nc1NC(C)(C)C,-17.2,93.2*,6.7,7.9,99.1*,
CCC(C)c1ccc(NC(=O)COc2c(F)c(F)c(C(F)(F)F)c(F)c2F)cc1 (stereo unspecified),5.2,83.3*,13.7,-2.7,95.2*,
CCOC(=O)C1CCC/C1=N\NC(=O)CN(c1cc(OC)ccc1OC)S(=O)(=O)c1ccccc1 (stereo unspecified),-4.9,-0.2,5.4,-3.8,.,
CC(=O)c1cn(CCOc2ccccc2C)c2ccccc12,-7.7,96.5*,1.6,4.6,81.7*,
O=C1/C(=C\c2ccc(O)cc2)SC(=S)N1/N=C/c1ccc(O)cc1,15.0,95.6*,-12.2,-92.5,78.2*,
CCC[C@@H](CN[C@@H](CNC)[C@H](C)CC)NCC1CCC(C(C)(C)C)CC1 (stereo partly specified),2.1,94.0*,-7.0,3.8,-22.1,MPTP swell DR=5.3*
